Measured values taken from ChEMBL document CHEMBL3046951, “Volatile constituents from the leaves of Callicarpa japonica Thunb. and their antibacterial activities” (2004).

Experiments:
Assay type in all cases: functional
[1] = system: Bacillus cereus; assay: Antimicrobial activity against Bacillus cereus ATCC 11778 assessed as growth inhibition rate at 64.76 mg/l after 72 hr by spectrophotometry; details: ATCC 11778, 72 h, read-out: GI
Summary of the method: (§1)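 Pure volatile compounds (purity >95%; one at 90%) were tested against B. cereus ATCC 11778. The strain was grown at 30 °C in nutrient broth for 24 h, then subcultured for 18 h. Optical density was read in a Bioscreen C every 24 h for 72 h, with 10% Tween 80 as the control.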

[2] = system: Salmonella typhimurium; assay: Antimicrobial activity against Salmonella enterica subsp. enterica serovar Typhimurium ATCC 14028 assessed as growth inhibition rate at 64.76 mg/l after 72 hr by spectrophotometry; details: ATCC 14028, 72 h, read-out: GI
[3] = system: Escherichia coli; assay: Antimicrobial activity against Escherichia coli O157:H7 ATCC 43894 assessed as growth inhibition rate at 64.76 mg/l after 72 hr by spectrophotometry; details: O157:H7 ATCC 43894, 72 h, read-out: GI
Summary of the method: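 Authentic volatiles (>95% purity; 2,4-heptadienal 90%) tested against 18 h subcultures. Growth media: E. coli O157:H7 and S. aureus in tryptic soy broth at 37 °C; L. monocytogenes in tryptic soy broth at 30 °C; V. parahaemolyticus in tryptic soy broth + 3% NaCl at 37 °C; S. typhimurium in nutrient broth at 30 °C. Bioscreen C OD every 24 h for 72 h versus 10% Tween 80 control.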

[4] = system: Vibrio parahaemolyticus; assay: Antimicrobial activity against Vibrio parahaemolyticus ATCC 33844 assessed as growth inhibition rate at 64.76 mg/l after 72 hr by spectrophotometry; details: ATCC 33844, 72 h, read-out: GI
[5] = system: Listeria monocytogenes; assay: Antimicrobial activity against Listeria monocytogenes ATCC 19111 assessed as growth inhibition rate at 64.76 mg/l after 72 hr by spectrophotometry; details: ATCC 19111, 72 h, read-out: GI
Summary of the method: (§2)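 L. monocytogenes was grown at 30 °C in tryptic soy broth, subcultured for 18 h, and exposed to pure volatile compounds (>95% purity). Growth was followed by Bioscreen C optical density every 24 h for 72 h against a 10% Tween 80 control.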

[6] = system: Staphylococcus aureus; assay: Antimicrobial activity against Staphylococcus aureus ATCC 25923 assessed as growth inhibition rate at 64.76 mg/l after 72 hr by spectrophotometry; details: ATCC 25923, 72 h, read-out: GI
[7] = system: Vibrio parahaemolyticus; assay: Antimicrobial activity against Vibrio parahaemolyticus ATCC 33844 assessed as growth inhibition rate at 4.64 mg/l after 72 hr by spectrophotometry; details: ATCC 33844, 72 h, read-out: GI
[8] = system: Escherichia coli; assay: Antimicrobial activity against Escherichia coli O157:H7 ATCC 43894 assessed as growth inhibition rate at 4.64 mg/l after 72 hr by spectrophotometry; details: O157:H7 ATCC 43894, 72 h, read-out: GI
[9] = system: Salmonella typhimurium; assay: Antimicrobial activity against Salmonella enterica subsp. enterica serovar Typhimurium ATCC 14028 assessed as growth inhibition rate at 4.64 mg/l after 72 hr by spectrophotometry; details: ATCC 14028, 72 h, read-out: GI
Summary of the method: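 Salmonella Typhimurium ATCC 14028 grown in nutrient broth at 30 °C, precultured 24 h, then subcultured 1:100 for 18 h before testing. Single volatile compounds (>95% pure) were added. OD was read every 24 h over 72 h in a Bioscreen C, with 10% Tween 80 as the comparison control.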

[10] = system: Listeria monocytogenes; assay: Antimicrobial activity against Listeria monocytogenes ATCC 19111 assessed as growth inhibition rate at 4.64 mg/l after 72 hr by spectrophotometry; details: ATCC 19111, 72 h, read-out: GI; summary of the method: as §2
[11] = system: Bacillus cereus; assay: Antimicrobial activity against Bacillus cereus ATCC 11778 assessed as growth inhibition rate at 4.64 mg/l after 72 hr by spectrophotometry; details: ATCC 11778, 72 h, read-out: GI; summary of the method: as §1
[12] = system: Staphylococcus aureus; assay: Antimicrobial activity against Staphylococcus aureus ATCC 25923 assessed as growth inhibition rate at 4.64 mg/l after 72 hr by spectrophotometry; details: ATCC 25923, 72 h, read-out: GI

**Q.** Which inhibition of growth at 64.76 µg/mL [1] does the source give for `C/C1=C\CC/C(C)=C/CC(C)(C)/C=C/C1` [ALPHA-HUMULONE] here?
**A.** 40.1%

**Q.** And the inhibition of growth at 64.76 µg/mL [2]?
**A.** 6.9%

**Q.** And the inhibition of growth at 64.76 µg/mL [3]?
**A.** 4.6%

**Q.** What about the inhibition of growth at 64.76 µg/mL [4] of the same compound?
**A.** 15.7%

**Q.** And the inhibition of growth at 64.76 µg/mL [5]?
**A.** 13.9%

**Q.** And the inhibition of growth at 64.76 µg/mL [6]?
**A.** 6.6%

**Q.** How did the inhibition of growth at 4.64 µg/mL [7] turn out when `C[C@@H]1CC[C@@H]2[C@@H]1[C@H]1[C@@H](CC[C@@]2(C)O)C1(C)C` [GLOBULOL] was run?
**A.** 0%

**Q.** And the inhibition of growth at 4.64 µg/mL [8]?
**A.** 0%

**Q.** And the inhibition of growth at 4.64 µg/mL [9]?
**A.** 0.8%

**Q.** What about the inhibition of growth at 4.64 µg/mL [10] of the same compound?
**A.** 6.3%

**Q.** What about the inhibition of growth at 4.64 µg/mL [11] of the same compound?
**A.** 1.9%

**Q.** And the inhibition of growth at 4.64 µg/mL [12]?
**A.** 8.3%
